We go through two compounds from ChEMBL document CHEMBL4330069, “Boosting the efficacy of anti-MRSA β-lactam antibiotics via an easily accessible, non-cytotoxic and orally bioavailable FtsZ inhibitor” (Eur J Med Chem, 2019).

Assay [1] relates to Staphylococcus aureus. Nature of the assay: Antibacterial activity against multidrug-resistant Staphylococcus aureus isolate 3411 by broth microdilution assay. Format: functional. The procedure, abridged:
(§1)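 Broth microdilution MIC per CLSI guidelines against clinical MRSA isolates, for β-lactams and test compound alone and in combination. Compounds were dissolved in DMSO. Growth was read by eye, in duplicate. FIC index = FIC(compound) + FIC(drug); synergy defined as FIC index ≤0.5.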
On the technique in general: In broth dilution the organism is exposed to a series of concentrations in liquid medium.

Assay [2] has as its system Staphylococcus aureus. The experiment in a line: Antibacterial activity against multidrug-resistant Staphylococcus aureus isolate 1136 by broth microdilution assay. Format: functional. An outline of the steps:
as §1

The subject of assay [3] is Staphylococcus aureus. Nature of the assay: Antibacterial activity against multidrug-resistant Staphylococcus aureus isolate 2516 by broth microdilution assay. Format: functional. The procedure, abridged:
as §1

For assay [4], the system named is Staphylococcus aureus. The experiment in a line: Antibacterial activity against multidrug-resistant Staphylococcus aureus isolate 1717 by broth microdilution assay. Format: functional. The procedure, abridged:
as §1

Assay [5] deals with Staphylococcus aureus. The experiment in a line: Antibacterial activity against multidrug-resistant Staphylococcus aureus isolate 417 by broth microdilution assay. Format: functional. The procedure, abridged:
as §1

Assay [6] deals with Staphylococcus aureus. The experiment in a line: Antibacterial activity against multidrug-resistant Staphylococcus aureus isolate 3267 by broth microdilution assay. The class given is functional. An outline of the steps:
as §1

The subject of assay [7] is Staphylococcus aureus. The experiment in a line: Antibacterial activity against multidrug-resistant Staphylococcus aureus isolate 85 by broth microdilution assay. The class given is functional. The procedure, abridged: as §1
The subject of assay [8] is Staphylococcus aureus. The experiment in a line: Antibacterial activity against multidrug-resistant Staphylococcus aureus isolate 2728 by broth microdilution assay. The class given is functional. The procedure, abridged: as §1
Assay [9] relates to Staphylococcus aureus. Nature of the assay: Antibacterial activity against multidrug-resistant Staphylococcus aureus isolate 2490 by broth microdilution assay. Format: functional. The procedure, abridged: as §1
Assay [10] deals with Staphylococcus aureus. Nature of the assay: Antibacterial activity against multidrug-resistant Staphylococcus aureus isolate 231 by broth microdilution assay. The class given is functional. The procedure, abridged: as §1
Assay [11] relates to Staphylococcus aureus. The experiment in a line: Antibacterial activity against multidrug-resistant Staphylococcus aureus isolate 757 by broth microdilution assay. Format: functional. An outline of the steps: as §1
Assay [12] relates to Staphylococcus aureus. The experiment in a line: Antibacterial activity against multidrug-resistant Staphylococcus aureus isolate 2973 by broth microdilution assay. Format: functional. The procedure, abridged: as §1
Assay [13] relates to Staphylococcus aureus. Nature of the assay: Antibacterial activity against multidrug-resistant Staphylococcus aureus isolate 1449 by broth microdilution assay. Format: functional. The procedure, abridged: as §1
For assay [14], the system named is Staphylococcus aureus. Nature of the assay: Antibacterial activity against multidrug-resistant Staphylococcus aureus isolate 2224 by broth microdilution assay. The class given is functional. The procedure, abridged:
as §1

Assay [15] deals with Staphylococcus aureus. Nature of the assay: Antibacterial activity against multidrug-resistant Staphylococcus aureus isolate 1344 by broth microdilution assay. Format: functional. The procedure, abridged: as §1
Assay [16] concerns Staphylococcus aureus. The experiment in a line: Antibacterial activity against multidrug-resistant Staphylococcus aureus isolate 256 by broth microdilution assay. The class given is functional. The procedure, abridged: as §1
The test system of assay [17] is Staphylococcus aureus. Nature of the assay: Antibacterial activity against multidrug-resistant Staphylococcus aureus isolate 774 by broth microdilution assay. Format: functional. The procedure, abridged:
as §1

For assay [18], the system named is Staphylococcus aureus. Nature of the assay: Antibacterial activity against multidrug-resistant Staphylococcus aureus isolate 2919 by broth microdilution assay. Format: functional. An outline of the steps: as §1
The subject of assay [19] is Staphylococcus aureus. Nature of the assay: Antibacterial activity against multidrug-resistant Staphylococcus aureus isolate 2895 by broth microdilution assay. Format: functional. An outline of the steps:
as §1

Assay [20] has as its system Staphylococcus aureus. Nature of the assay: Antibacterial activity against multidrug-resistant Staphylococcus aureus isolate 1402 by broth microdilution assay. The class given is functional. An outline of the steps: as §1
The test system of assay [21] is Staphylococcus aureus. Nature of the assay: Antibacterial activity against multidrug-resistant Staphylococcus aureus isolate 358 by broth microdilution assay. The class given is functional. The procedure, abridged: as §1
The subject of assay [22] is Staphylococcus aureus. Nature of the assay: Antibacterial activity against multidrug-resistant Staphylococcus aureus isolate 3589 by broth microdilution assay. The class given is functional. An outline of the steps:
as §1

Assay [23] has as its system Staphylococcus aureus. The experiment in a line: Antibacterial activity against multidrug-resistant Staphylococcus aureus isolate 254 by broth microdilution assay. Format: functional. The procedure, abridged: as §1
The subject of assay [24] is Staphylococcus aureus. The experiment in a line: Antibacterial activity against multidrug-resistant Staphylococcus aureus isolate 1749 by broth microdilution assay. The class given is functional. The procedure, abridged:
as §1

In assay [25] the test system is Staphylococcus aureus. Nature of the assay: Antibacterial activity against multidrug-resistant Staphylococcus aureus isolate 200 by broth microdilution assay. The class given is functional. The procedure, abridged: as §1
In assay [26] the test system is Staphylococcus aureus. Nature of the assay: Antibacterial activity against multidrug-resistant Staphylococcus aureus ATCC 43300 infected in BALB/C mouse assessed as mouse survival at 25 mg/kg, ip bid measured on day 4 post infection (reference value: 50%). Format: functional.
The subject of assay [27] is Staphylococcus aureus. The experiment in a line: Antibacterial activity against multidrug-resistant Staphylococcus aureus isolate 2901 by broth microdilution assay. Format: functional. An outline of the steps:
as §1

For assay [28], the system named is Staphylococcus aureus. The experiment in a line: Antibacterial activity against multidrug-resistant Staphylococcus aureus ATCC 43300 infected in BALB/C mouse assessed as mouse survival at 50 mg/kg, ip bid measured after 5 days. The class given is functional, organism-based.
Assay [29] concerns Staphylococcus aureus. Nature of the assay: Antibacterial activity against multidrug-resistant Staphylococcus aureus isolate 3332 by broth microdilution assay. Format: functional. An outline of the steps: as §1
Assay [30] concerns Staphylococcus aureus. Nature of the assay: Antibacterial activity against multidrug-resistant Staphylococcus aureus isolate 3580 by broth microdilution assay. Format: functional. The procedure, abridged: as §1
Assay [31] relates to Staphylococcus aureus. Nature of the assay: Antibacterial activity against multidrug-resistant Staphylococcus aureus ATCC 43300 infected in BALB/C mouse assessed as mouse survival at 50 mg/kg, ip bid measured after 5 days relative to control. Format: functional.

One may read the MIC as the lowest concentration found to suppress growth. A high value points to weaker potency.

In brackets after ≈: the same amount, converted by molar mass. Activity calls are given as the source filed them.

Turning to `CO/N=C(\C(=O)N[C@@H]1C(=O)N2C(C(=O)O)=C(COC(N)=O)CS[C@H]12)c1ccco1` [CEFUROXIME], the MIC in assay [1] was determined as 1020 µg/mL (≈ 2410 µM); in [2], 512 µg/mL (≈ 1210 µM); in assay [3] it was 512 µg/mL (≈ 1210 µM); in [4], 16 µg/mL (≈ 37.7 µM); in [5], 1020 µg/mL (≈ 2410 µM); in assay [6] it was 256 µg/mL (≈ 603 µM). In addition, the MIC in [7] turned out to be 8 µg/mL (≈ 18.9 µM); in assay [8], 16 µg/mL (≈ 37.7 µM); in assay [9], 32 µg/mL (≈ 75.4 µM); in assay [10] it was 1020 µg/mL (≈ 2410 µM); in assay [11], 32 µg/mL (≈ 75.4 µM); in assay [12], 8 µg/mL (≈ 18.9 µM). The MIC stood at 2 µg/mL (≈ 4.71 µM) in assay [13]; 8 µg/mL (≈ 18.9 µM) in [14]; 256 µg/mL (≈ 603 µM) in assay [15]; 256 µg/mL (≈ 603 µM) in assay [16]; 1020 µg/mL (≈ 2410 µM) in assay [17]; 16 µg/mL (≈ 37.7 µM) in [18]. The MIC in assay [19] was found to be 64 µg/mL (≈ 151 µM); in assay [20] it was 16 µg/mL (≈ 37.7 µM); in assay [21], 2 µg/mL (≈ 4.71 µM); in assay [22], 512 µg/mL (≈ 1210 µM); in assay [23], 1020 µg/mL (≈ 2410 µM); in assay [24], 16 µg/mL (≈ 37.7 µM). Further, the MIC was determined as 2 µg/mL (≈ 4.71 µM) in assay [25], 16 µg/mL (≈ 37.7 µM) in [27], 512 µg/mL (≈ 1210 µM) in assay [29] and 1020 µg/mL (≈ 2410 µM) in assay [30]. Moreover, the Activity in assay [26] was 70%. Besides, in assay [28], the result was inactive.
For `CCCCCCCCCNc1ccc(F)c(C(N)=O)c1F.Cl`, in [31], the Activity came out at 33%.
